Source: ChEMBL document CHEMBL4339192, “De Novo Designed Amphipathic α-Helical Antimicrobial Peptides Incorporating Dab and Dap Residues on the Polar Face To Treat the Gram-Negative Pathogen, Acinetobacter baumannii” (J Med Chem, 2019)
≈ marks a conversion by molar mass, not a printed value. Where a SMILES comes first, the peptide text is derived from it. [ ]: non-standard residue; d: D form. Dab = NCC[C@H](N)C(=O)O

How the values were obtained:
[1] = system: Acinetobacter baumannii; assay: Antibacterial activity against Acinetobacter baumannii 649 measured after 24 hrs in presence of 25% human serum by microtiter dilution method; assay type: functional; conditions: Acinetobacter baumannii, 649, 24 h
Summary of the method: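 Blood strain 649 was tested by MH broth microdilution with and without 25% (v/v) human serum added to the medium. The test used a final inoculum of 5 × 10^5 cfu/mL and incubation at 37 °C. The ratio is the MIC in serum over the MIC in MH alone.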

[2] = Therapeutic index, ratio of HC50 for human RBC to MIC for polymyxin B/colistin-resistant Acinetobacter baumannii M89963; assay type: toxicity; conditions: human red blood cells, read-out: TI
Summary of the method: (§1)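 T.I. = HC50/MIC. For HC50, peptide (quantified by amino acid analysis) was two-fold serially diluted over 12 concentrations up to 1000 μg/mL. It was incubated with 1% fresh human erythrocytes in PBS, pH 7.4, for 18 h at 37 °C. After 800g centrifugation, hemoglobin was read at 570 nm against water (100%) and no-peptide (0%) controls. HC50 came from a lysis-versus-concentration plot, average of 3 replicates.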

[3] = system: Acinetobacter baumannii; assay: Antibacterial activity against Acinetobacter baumannii 649 measured after 24 hrs by microtiter dilution method; assay type: functional; conditions: Acinetobacter baumannii, 649, 24 h
Summary of the method: (§2)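 Broth microdilution in Mueller-Hinton (MH) medium. […] Plates were incubated 24 h at 37 °C. MIC was the lowest peptide concentration that inhibited growth, based on three sets of replicates.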

[4] = Therapeutic index, ratio of HC50 for human RBC to MIC for polymyxin B/colistin-resistant Acinetobacter baumannii M89955; assay type: toxicity; conditions: human red blood cells, read-out: TI; summary of the method: as §1
[5] = Therapeutic index, ratio of HC50 for human RBC to MIC for polymyxin B/colistin-resistant Acinetobacter baumannii M89953; assay type: toxicity; conditions: human red blood cells, read-out: TI; summary of the method: as §1
[6] = Therapeutic index, ratio of HC50 for human RBC to MIC for polymyxin B/colistin-resistant Acinetobacter baumannii M89951; assay type: toxicity; conditions: human red blood cells, read-out: TI; summary of the method: as §1
[7] = Therapeutic index, ratio of HC50 for human RBC to MIC for polymyxin B/colistin-resistant Acinetobacter baumannii M89952; assay type: toxicity; conditions: human red blood cells, read-out: TI; summary of the method: as §1
[8] = Therapeutic index, ratio of HC50 for human RBC to MIC for polymyxin B/colistin-resistant Acinetobacter baumannii M89949; assay type: toxicity; conditions: human red blood cells, read-out: TI; summary of the method: as §1
[9] = Hemolytic activity against human RBC measured after 18 hrs by spectrophotometric method; assay type: ADME, cell-based, Erythrocyte; conditions: human red blood cells (erythrocytes)
Summary of the method: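 Peptide (amount by amino acid analysis), two-fold serial dilutions at 12 concentrations up to 1000 μg/mL, with 1% human erythrocytes in PBS pH 7.4, 37 °C, 18 h. Unlysed cells removed by centrifugation (800g); hemoglobin read at 570 nm. Water-lysed cells = 100%, no-peptide cells = 0%. HC50 from plot of % lysis vs concentration (μM), average of 3 replicates.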

[10] = Therapeutic index, ratio of HC50 for human RBC to MIC for polymyxin B/colistin-resistant Acinetobacter baumannii M89941; assay type: toxicity; conditions: human red blood cells, read-out: TI; summary of the method: as §1
[11] = system: Acinetobacter baumannii; assay: Antibacterial activity against Acinetobacter baumannii isolate 1001611 measured after 24 hrs by microtiter dilution method; assay type: functional; conditions: isolate 1001611, 24 h; summary of the method: as §2
[12] = system: Acinetobacter baumannii; assay: Antibacterial activity against Acinetobacter baumannii isolate 1007660 measured after 24 hrs by microtiter dilution method; assay type: functional; conditions: isolate 1007660, 24 h; summary of the method: as §2
[13] = system: Acinetobacter baumannii; assay: Antibacterial activity against Acinetobacter baumannii isolate 1021371 measured after 24 hrs by microtiter dilution method; assay type: functional; conditions: isolate 1021371, 24 h; summary of the method: as §2
[14] = system: Acinetobacter baumannii; assay: Antibacterial activity against Acinetobacter baumannii isolate 952654 measured after 24 hrs by microtiter dilution method; assay type: functional; conditions: isolate 952654, 24 h; summary of the method: as §2
[15] = system: Acinetobacter baumannii; assay: Antibacterial activity against Acinetobacter baumannii isolate 9383370 measured after 24 hrs by microtiter dilution method; assay type: functional; conditions: isolate 9383370, 24 h; summary of the method: as §2
[16] = system: Acinetobacter baumannii; assay: Antibacterial activity against Acinetobacter baumannii isolate 961997 measured after 24 hrs by microtiter dilution method; assay type: functional; conditions: isolate 961997, 24 h; summary of the method: as §2
[17] = system: Acinetobacter baumannii; assay: Antibacterial activity against Acinetobacter baumannii isolate 1002956 measured after 24 hrs by microtiter dilution method; assay type: functional; conditions: isolate 1002956, 24 h; summary of the method: as §2
[18] = system: Acinetobacter baumannii; assay: Antibacterial activity against Acinetobacter baumannii isolate 977751 measured after 24 hrs by microtiter dilution method; assay type: functional; conditions: isolate 977751, 24 h; summary of the method: as §2
[19] = system: Acinetobacter baumannii; assay: Antibacterial activity against Acinetobacter baumannii isolate 1035166 measured after 24 hrs by microtiter dilution method; assay type: functional; conditions: isolate 1035166, 24 h; summary of the method: as §2
[20] = system: Acinetobacter baumannii; assay: Antibacterial activity against Acinetobacter baumannii isolate 1010282 measured after 24 hrs by microtiter dilution method; assay type: functional; conditions: isolate 1010282, 24 h; summary of the method: as §2
[21] = system: Acinetobacter baumannii; assay: Antibacterial activity against Acinetobacter baumannii isolate 1010245 measured after 24 hrs by microtiter dilution method; assay type: functional; conditions: isolate 1010245, 24 h; summary of the method: as §2
[22] = system: Acinetobacter baumannii; assay: Antibacterial activity against Acinetobacter baumannii isolate 1017395 measured after 24 hrs by microtiter dilution method; assay type: functional; conditions: isolate 1017395, 24 h; summary of the method: as §2
[23] = system: Acinetobacter baumannii; assay: Antibacterial activity against Acinetobacter baumannii isolate 968886 measured after 24 hrs by microtiter dilution method; assay type: functional; conditions: isolate 968886, 24 h; summary of the method: as §2
[24] = system: Acinetobacter baumannii; assay: Antibacterial activity against Acinetobacter baumannii isolate 964304 measured after 24 hrs by microtiter dilution method; assay type: functional; conditions: isolate 964304, 24 h; summary of the method: as §2
[25] = system: Acinetobacter baumannii; assay: Antibacterial activity against Acinetobacter baumannii isolate 963659 measured after 24 hrs by microtiter dilution method; assay type: functional; conditions: isolate 963659, 24 h; summary of the method: as §2
[26] = system: Acinetobacter baumannii; assay: Antibacterial activity against Acinetobacter baumannii isolate 963618 measured after 24 hrs by microtiter dilution method; assay type: functional; conditions: isolate 963618, 24 h; summary of the method: as §2
[27] = system: Acinetobacter baumannii; assay: Antibacterial activity against Acinetobacter baumannii isolate 1018887 measured after 24 hrs by microtiter dilution method; assay type: functional; conditions: isolate 1018887, 24 h; summary of the method: as §2
[28] = system: Acinetobacter baumannii; assay: Antibacterial activity against Acinetobacter baumannii isolate 1035794 measured after 24 hrs by microtiter dilution method; assay type: functional; conditions: isolate 1035794, 24 h; summary of the method: as §2
[29] = system: Acinetobacter baumannii; assay: Antibacterial activity against Acinetobacter baumannii isolate 981650 measured after 24 hrs by microtiter dilution method; assay type: functional; conditions: isolate 981650, 24 h; summary of the method: as §2
[30] = system: Acinetobacter baumannii; assay: Antibacterial activity against Acinetobacter baumannii isolate 965463 measured after 24 hrs by microtiter dilution method; assay type: functional; conditions: isolate 965463, 24 h; summary of the method: as §2
[31] = system: Acinetobacter baumannii; assay: Antibacterial activity against polymyxin B/colistin-resistant Acinetobacter baumannii M89963 measured after 24 hrs by microtiter dilution method; assay type: functional; conditions: M89963, 24 h; summary of the method: as §2
[32] = system: Acinetobacter baumannii; assay: Antibacterial activity against polymyxin B/colistin-resistant Acinetobacter baumannii M89955 measured after 24 hrs by microtiter dilution method; assay type: functional; conditions: M89955, 24 h; summary of the method: as §2
[33] = system: Acinetobacter baumannii; assay: Antibacterial activity against polymyxin B/colistin-resistant Acinetobacter baumannii M89953 measured after 24 hrs by microtiter dilution method; assay type: functional; conditions: M89953, 24 h; summary of the method: as §2
[34] = system: Acinetobacter baumannii; assay: Antibacterial activity against polymyxin B/colistin-resistant Acinetobacter baumannii M89952 measured after 24 hrs by microtiter dilution method; assay type: functional; conditions: M89952, 24 h; summary of the method: as §2
[35] = system: Acinetobacter baumannii; assay: Antibacterial activity against polymyxin B/colistin-resistant Acinetobacter baumannii M89951 measured after 24 hrs by microtiter dilution method; assay type: functional; conditions: M89951, 24 h; summary of the method: as §2
[36] = system: Acinetobacter baumannii; assay: Antibacterial activity against polymyxin B/colistin-resistant Acinetobacter baumannii M89949 measured after 24 hrs by microtiter dilution method; assay type: functional; conditions: M89949, 24 h; summary of the method: as §2
[37] = system: Acinetobacter baumannii; assay: Antibacterial activity against polymyxin B/colistin-resistant Acinetobacter baumannii M89941 measured after 24 hrs by microtiter dilution method; assay type: functional; conditions: M89941, 24 h; summary of the method: as §2

Question: With `CC(=O)N[C@H](CCCCN)C(=O)N[C@H](CC(C)C)C(=O)N[C@@H](CCN)C(=O)N[C@H](CO)C(=O)N[C@H](CC(C)C)C(=O)N[C@H](CC(C)C)C(=O)N[C@@H](CCN)C(=O)N[C@@H](C(=O)N[C@H](CC(C)C)C(=O)N[C@H](CO)C(=O)N[C@@H](CCN)C(=O)N[C@H](C)C(=O)N[C@H](CCCCN)C(=O)N[C@H](C)C(=O)N[C@H](C)C(=O)N[C@H](CCCCN)C(=O)N[C@H](CC(C)C)C(=O)N[C@@H](CCN)C(=O)N[C@@H](C(=O)N[C@H](CC(C)C)C(=O)N[C@H](CC(C)C)C(=O)N[C@@H](CCN)C(=O)N[C@H](C)C(=O)N[C@H](CC(C)C)C(=O)N[C@H](CO)C(=O)N[C@@H](CCN)C(N)=O)[C@H](C)O)[C@H](C)O` (Ac-[dK][dL][Dab][dS][dL][dL][Dab][dT][dL][dS][Dab][dA][dK][dA][dA][dK][dL][Dab][dT][dL][dL][Dab][dA][dL][dS][Dab]-NH2) as the molecule, how does the MIC [1] read?
Answer: 0.2 µM

Question: What about the selectivity ratio [2] of the same molecule?
Answer: > 742

Question: And the MIC [3]?
Answer: 0.7 µM (≈ 1.89 µg/mL)

Question: And the selectivity ratio [4]?
Answer: > 742

Question: And the selectivity ratio [5]?
Answer: > 742

Question: What about the selectivity ratio [6] of the same molecule?
Answer: > 742

Question: And the selectivity ratio [7]?
Answer: > 742

Question: What about the selectivity ratio [8] of the same molecule?
Answer: > 742

Question: What about the HC50 at 18 h [9] of the same molecule?
Answer: > 742 µM

Question: What about the selectivity ratio [10] of the same molecule?
Answer: > 742

Question: And the MIC [11]?
Answer: 0.7 µM (≈ 1.89 µg/mL)

Question: And the MIC [12]?
Answer: 0.7 µM (≈ 1.89 µg/mL)

Question: And the MIC [13]?
Answer: 1.5 µM (≈ 4.05 µg/mL)

Question: What about the MIC [14] of the same molecule?
Answer: 1.5 µM (≈ 4.05 µg/mL)

Question: What about the MIC [15] of the same molecule?
Answer: 0.7 µM (≈ 1.89 µg/mL)

Question: What about the MIC [16] of the same molecule?
Answer: 0.7 µM (≈ 1.89 µg/mL)

Question: What about the MIC [17] of the same molecule?
Answer: 0.7 µM (≈ 1.89 µg/mL)

Question: And the MIC [18]?
Answer: 0.7 µM (≈ 1.89 µg/mL)

Question: What about the MIC [19] of the same molecule?
Answer: 0.7 µM (≈ 1.89 µg/mL)

Question: What about the MIC [20] of the same molecule?
Answer: 0.7 µM (≈ 1.89 µg/mL)

Question: And the MIC [21]?
Answer: 0.7 µM (≈ 1.89 µg/mL)

Question: What about the MIC [22] of the same molecule?
Answer: 3 µM (≈ 8.09 µg/mL)

Question: What about the MIC [23] of the same molecule?
Answer: 1.5 µM (≈ 4.05 µg/mL)

Question: And the MIC [24]?
Answer: 1.5 µM (≈ 4.05 µg/mL)

Question: And the MIC [25]?
Answer: 0.7 µM (≈ 1.89 µg/mL)

Question: What about the MIC [26] of the same molecule?
Answer: 0.7 µM (≈ 1.89 µg/mL)

Question: What about the MIC [27] of the same molecule?
Answer: 0.7 µM (≈ 1.89 µg/mL)

Question: And the MIC [28]?
Answer: 1.5 µM (≈ 4.05 µg/mL)

Question: And the MIC [29]?
Answer: 0.7 µM (≈ 1.89 µg/mL)

Question: And the MIC [30]?
Answer: 3 µM (≈ 8.09 µg/mL)

Question: And the MIC [31]?
Answer: 1.4 µM (≈ 3.78 µg/mL)

Question: What about the MIC [32] of the same molecule?
Answer: 0.7 µM (≈ 1.89 µg/mL)

Question: And the MIC [33]?
Answer: 1.4 µM (≈ 3.78 µg/mL)

Question: And the MIC [34]?
Answer: 0.7 µM (≈ 1.89 µg/mL)

Question: And the MIC [35]?
Answer: 1.4 µM (≈ 3.78 µg/mL)

Question: And the MIC [36]?
Answer: 0.7 µM (≈ 1.89 µg/mL)

Question: What about the MIC [37] of the same molecule?
Answer: 0.7 µM (≈ 1.89 µg/mL)
